Shown are actives, neighbours in structure and some others; about 2.3% of the full set was active somewhere.
TRPC4 inh – TRPC4 (mouse) channel inhibition; Q9QUQ5; B-score at 10 µM; HEK293 TRPC4beta/mu-opioid, DAMGO-evoked Fluo4 calcium flux; stronger effect = lower value; 300,000 compounds, 0.39% hits;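 active = B-score over 3 SD under the library average, no early fluorescence shift, positive overall ratio signal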
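Assay system: Stable TRPC4beta/mu-opioid receptor HEK293 cells | Reagent: DAMGO in two steps, submaximal then maximal | Compound dosing: Single concentration per test compound | Signal: Fluo4 Ca2+ flux fluorescence | Evaluation: Per-well B score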
TRPC6 inh – inhibitors of mouse TRPC6 channel. Q61143. HEK293-TRPC6, membrane potential dye, ACh-evoked depolarization; stronger effect = lower value. B-score at 10 µM. 310,000 compounds, 1.1% hits;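 active = B-score under library mean minus 3 SD, initial fluorescence not abnormally high, positive integrated signal ratio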;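 note: B-score derived from integrated fluorescence ratio over the kinetic read; more negative B-score means stronger inhibition of depolarization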
Target sequence (Q61143 whole entry, looked up): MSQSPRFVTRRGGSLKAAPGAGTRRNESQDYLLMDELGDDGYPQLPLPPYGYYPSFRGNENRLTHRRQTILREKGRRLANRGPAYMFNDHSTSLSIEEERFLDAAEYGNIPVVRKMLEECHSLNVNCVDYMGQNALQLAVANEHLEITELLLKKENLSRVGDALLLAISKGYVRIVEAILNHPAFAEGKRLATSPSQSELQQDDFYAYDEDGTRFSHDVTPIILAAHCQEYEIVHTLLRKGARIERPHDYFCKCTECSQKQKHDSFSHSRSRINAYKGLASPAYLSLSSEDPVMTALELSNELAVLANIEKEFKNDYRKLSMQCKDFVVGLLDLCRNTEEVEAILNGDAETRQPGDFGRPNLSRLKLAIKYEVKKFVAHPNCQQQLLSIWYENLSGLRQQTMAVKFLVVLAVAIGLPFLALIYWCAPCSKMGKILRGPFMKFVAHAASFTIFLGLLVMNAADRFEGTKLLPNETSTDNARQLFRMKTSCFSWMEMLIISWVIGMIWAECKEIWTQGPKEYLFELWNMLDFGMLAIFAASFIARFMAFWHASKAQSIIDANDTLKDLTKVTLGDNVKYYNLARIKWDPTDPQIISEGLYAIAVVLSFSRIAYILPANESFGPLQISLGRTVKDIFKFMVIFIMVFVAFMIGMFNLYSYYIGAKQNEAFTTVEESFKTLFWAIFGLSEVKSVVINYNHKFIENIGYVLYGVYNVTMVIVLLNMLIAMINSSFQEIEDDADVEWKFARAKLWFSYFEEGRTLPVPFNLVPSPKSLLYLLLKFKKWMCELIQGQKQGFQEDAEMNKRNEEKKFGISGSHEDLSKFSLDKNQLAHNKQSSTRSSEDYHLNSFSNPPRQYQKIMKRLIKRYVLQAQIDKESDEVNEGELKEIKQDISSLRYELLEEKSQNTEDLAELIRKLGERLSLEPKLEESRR
TRPC4 potent – TRPC4 (mouse) allosteric potentiation; 310,000 compounds, 0.42% hits; HEK293 TRPC4beta/mu-opioid, DAMGO EC20, Fluo-4 Ca2+ flux; stronger effect = higher value; Q9QUQ5; B-score at 10 µM;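 active = B-score of calcium response area above 5 SD of library B-scores, with initial fluorescence ratio within 5 SD of library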
TRPC4 act – TRPC4 (mouse) channel activation | Q9QUQ5 | 310,000 compounds, 0.49% hits | HEK293 TRPC4beta/mu-opioid, Fluo4 calcium fluorescence; stronger effect = higher value | B-score at 10 µM | AID 2237;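 active = B-score above 5 SD of library B-scores, and initial fluorescence ratio not above library mean plus 5 SD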;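 note: positive B-score marks a calcium rise read as TRPC4 activation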
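Assay system: HEK293 stable line with TRPC4beta plus mu-opioid receptor. Times: dye 45 min RT, read 110 s. Measured by: kinetic Fluo4 calcium fluorescence. Measure: B score of integrated ratio. Controls: assay buffer as low control, maximal DAMGO as high control.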
TRPC6 act – activators of mouse TRPC6 channel. Q61143. HEK293-TRPC6 membrane potential dye fluorescence; stronger effect = higher value. B-score at 10 µM. 310,000 compounds, 0.13% hits;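 active = B-score of the integrated fluorescence ratio above library mean plus 3 SD, and starting fluorescence ratio within library mean plus 5 SD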;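 note: higher score means more depolarization so channel activation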
TRPC4 spec 2 – mouse TRPC4 off-target activity of TRPC6 inhibitors, second screen | shares compounds with TRPC6 inh | HEK293 TRPC4/MOR, membrane potential dye fluorescence; channel activated by saturating DAMGO dose | inhibition, % at 10 µM | 920 compounds, 42% hits | AID 2776;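 active = compounds whose fluorescence signal differed from control wells by over 3 SD, either direction, in both duplicate plates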
TRPC4 spec – tests whether TRPC6 inhibitors also affect mouse TRPC4; shares compounds with TRPC6 inh; HEK293 TRPC4/mu-opioid, membrane potential fluorescence; activity change, negative = inhibition, % at 10 µM; 920 compounds, 61% hits; AID 2777;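 active = rise or fall in signal beyond 3 SD of buffer-only wells in both replicate plates, either sign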;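 note: integrated kinetic ratio of fluorescence range over baseline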
HEK293 MPD ctr 2-1 – second check of TRPC6 inhibitor effects in parental HEK293 cells; shares compounds with TRPC6 inh; parental HEK293 membrane potential dye fluorescence; maximal acetylcholine challenge after compound addition; signal change vs control, % at 10 µM; 920 compounds, 31% hits;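 active = membrane potential signal moving either way by over 3 SD of the maximum-effect control, in both duplicate plates, meaning non-specific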
HEK293 MPD ctr-1 – counter-screen for TRPC6 inhibitors: effect in parental HEK293 cells; shares compounds with TRPC6 inh; parental HEK293 membrane potential dye fluorescence; membrane potential signal change, % at 10 µM; 920 compounds, 60% hits; AID 2780;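 active = membrane potential signal shifting up or down by more than 3 SD of buffer-only wells, on both duplicate plates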
HEK293 MPD ctr-2 – checks TRPC6 modulator effects in parental HEK293 cells. shares compounds with TRPC6 inh. membrane potential dye fluorescence. membrane potential signal change, % at 10 µM. 2,400 compounds, 51% hits;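 active = membrane potential signal moves up or down beyond 5 SD from buffer-only wells, on both duplicate plates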
HEK293 MPD ctr 2-2 – parental HEK293 nonspecific activity of TRPC6 modulators, second screen. shares compounds with TRPC6 inh. membrane potential dye fluorescence; after compound, maximal acetylcholine stimulation. inhibition, % at 10 µM. 2,400 compounds, 14% hits;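 active = membrane potential signal drops by more than 5 SD from the mean control signal, in both duplicate plates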
TRPC4/MOR mod – mouse TRPC4 off-target activity of TRPC6 modulators; shares compounds with TRPC6 inh; HEK293 TRPC4/mu-opioid, membrane potential fluorescence; percent change from control (negative = decrease, positive = increase), % at 10 µM; 2,400 compounds, 69% hits; AID 488927;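 active = membrane potential signal moved up or down beyond 5 SD of buffer control wells, in both duplicate plates, actives on both sides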
TRPC4/MOR inh 2 – second check of whether TRPC6 modulators also affect mouse TRPC4; inhibition, % at 10 µM; shares compounds with TRPC6 inh; 2,400 compounds, 55% hits; AID 488928; HEK293 TRPC4/mu-opioid, membrane potential dye fluorescence; stimulated with maximal-effect DAMGO;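 active = drop in membrane potential signal beyond 5 SD of the control wells in both duplicate plates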;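 note: TRPC4 counter screen for TRPC6 hits run under conditions tuned for TRPC6 not TRPC4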
TRPC6 block conf – confirmation of mouse TRPC6 inhibitors; shares compounds with TRPC6 inh; HEK293-TRPC6, membrane potential dye, ACh-evoked depolarization; 3,300 compounds, 43% hits; AID 488960; inhibition, % at 10 µM;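 active = fluorescence ratio falls more than 5 SD below the full-stimulation control mean, in both duplicate runs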;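 note: integrated fluorescence ratio of peak minus minimum over baseline after agonist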
TRPC6 act confirm – mouse TRPC6 activator confirmation | AID 488961 | activation, % at 10 µM | HEK293-TRPC6 membrane potential dye fluorescence, FDSS | shares compounds with TRPC6 inh | 2,800 compounds, 11% hits;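 active = ratio signal rise beyond 5 SD above unstimulated control wells' mean, seen in both duplicate runs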
Hits are given with their value; – = inactive; · = not tested or not shown; + = active, no number.

SMILES	TRPC4 inh	TRPC6 inh	TRPC4 potent	TRPC4 act	TRPC6 act	TRPC6 block conf	TRPC6 act confirm	others
Cc1ccccc1NC(=S)NC1CCN(Cc2ccccc2)CC1	–	–	–	–	–	·	·
CCc1ccc(NC(=O)C2CCN(S(=O)(=O)c3cnc[nH]3)CC2)cc1	–	–	–	–	–	·	·
CCOC(=O)c1cnc2c(ccc3ccccc32)c1NCCN(C)C	–	-6.79	–	–	–	–	–	TRPC4 spec 2=74.5%;TRPC4 spec=-14.3%;HEK293 MPD ctr 2-1=–;HEK293 MPD ctr-1=-232.5%
Cn1c(O)c(/C=N/NC(=O)c2cc3ccccc3cc2O)c2ccccc21	–	–	33	105	44	–	256%	HEK293 MPD ctr-2=+;HEK293 MPD ctr 2-2=–;TRPC4/MOR mod=298%;TRPC4/MOR inh 2=–
COc1cc2c(cc1OC)CN(CC(=O)Nc1ccc(F)cc1)C(C(=O)O)C2 (centres undefined)	–	–	–	–	–	·	·
CCn1c(/C=C/N(C)c2ccccc2)[n+](CC)c2ccc(Cl)cc21	–	-8.6	–	–	–	65%	–	TRPC4 spec 2=–;TRPC4 spec=-29%;HEK293 MPD ctr 2-1=24%;HEK293 MPD ctr-1=-411%
COc1ccc(C2CC(=O)c3cnc(N4CCc5ccccc54)nc3C2)cc1OC (centres undefined)	–	–	–	–	–	·	·
CCc1ccccc1Nc1nc2ccccc2n1CC	–	–	–	–	–	·	·
Cc1ccc(S(=O)(=O)N2CCC(=O)N(CCOC(=O)Nc3ccccc3C)CC2)cc1	–	–	–	–	–	·	·
CN1CCCc2cc(C=O)ccc21	–	-7.9	–	–	–	–	–	TRPC4 spec 2=–;TRPC4 spec=-8.7%;HEK293 MPD ctr 2-1=–;HEK293 MPD ctr-1=–
CCN1CCN(CC(=O)N2c3ccccc3Sc3ccccc32)CC1	–	–	–	–	–	·	·
Nc1c2c(nn1-c1ccc(F)cc1)CSC2	–	–	–	–	–	·	·
Cn1c(SCc2c(Cl)cccc2Cl)nnc1-c1cccs1	–	-6.56	–	–	–	–	·	HEK293 MPD ctr-2=274.5%;HEK293 MPD ctr 2-2=–;TRPC4/MOR mod=55.5%;TRPC4/MOR inh 2=–
O=C(Nc1nc(-c2cccs2)cs1)c1ccc(Cl)cc1	–	–	–	–	–	·	·
CN1CCN(c2ccc(CNC(=O)c3cc4ccccc4o3)cc2)CC1	–	-5.3	–	–	–	–	–	HEK293 MPD ctr-2=–;HEK293 MPD ctr 2-2=–;TRPC4/MOR mod=–;TRPC4/MOR inh 2=32%
CCCN1C=CC(=CC=C(C#N)C#N)C=C1	–	–	–	–	–	·	·
CCN1CCN(c2ccc(S(=O)(=O)N3CCCCC3)cc2NC(=O)c2cccc(C)c2)CC1	–	–	–	–	–	·	·
COC(=O)c1ccsc1NC(=O)CN1CCN(Cc2ccc3c(c2)OCO3)CC1	–	-6.7	–	–	–	–	·	TRPC4 spec 2=–;TRPC4 spec=19%;HEK293 MPD ctr 2-1=389%;HEK293 MPD ctr-1=16%
O=C(CN1C(=O)c2ccccc2C1=O)Nc1ccc(S(=O)(=O)N2CCOCC2)cc1	–	–	–	–	–	·	·
CSc1ccc(S(=O)(=O)NCC(=O)OCC(=O)N(Cc2ccccc2)C(C)C)cc1[N+](=O)[O-]	–	–	–	–	–	·	·
COc1ccc(-c2cc(-c3ccccc3)nc(NN)n2)cc1OC	–	–	–	–	–	·	·
O=C(NCc1cccs1)C1CCC(=O)N(Cc2cccc(C(F)(F)F)c2)C1 (centres undefined)	–	–	–	–	–	·	·
CC(C)NC(=O)c1cnc(Sc2ncc(C(F)(F)F)cc2Cl)n1C	–	-5.71	–	–	–	–	–	HEK293 MPD ctr-2=–;HEK293 MPD ctr 2-2=–;TRPC4/MOR mod=–;TRPC4/MOR inh 2=–
COc1ccc(-n2nnnc2CNC(=O)c2ccc3c(c2)OCO3)cc1	–	–	–	–	–	·	·
COc1ccc(C(CNC(=O)Cc2ccccc2Cl)N2CCCCC2)cc1 (centres undefined)	–	–	–	–	–	·	·
SMILES	TRPC4 inh	TRPC6 inh	TRPC4 potent	TRPC4 act	TRPC6 act	TRPC6 block conf	TRPC6 act confirm	others
COCCn1c(SCC(=O)N2CCOCC2)nc2ccccc2c1=O	–	–	–	–	–	·	·
Nc1c2c(nc3ccccc13)N(c1ccccc1)CC2	-6	-7.96	–	–	–	47.5%	–	HEK293 MPD ctr-2=-129.5%;HEK293 MPD ctr 2-2=–;TRPC4/MOR mod=-40.5%;TRPC4/MOR inh 2=85.0%
COc1cc(Nc2nc3ccccc3nc2NS(=O)(=O)c2ccc([N+](=O)[O-])cc2)cc(OC)c1OC	–	-6.4	–	–	–	48%	–	HEK293 MPD ctr-2=-116%;HEK293 MPD ctr 2-2=–;TRPC4/MOR mod=-26%;TRPC4/MOR inh 2=50%
Brc1ccc(Oc2ncc(CN3CCN(c4ccccc4)CC3)s2)cc1	–	-5.39	–	–	–	–	–	HEK293 MPD ctr-2=–;HEK293 MPD ctr 2-2=–;TRPC4/MOR mod=–;TRPC4/MOR inh 2=–
c1cc2c(cc1C1CCCCC1)c1c3n2CCN=C3CCC1	–	–	–	–	–	·	·
c1ccc(C2c3[nH]c4ccccc4c3CCN2Cc2cccn2-c2ccccn2)nc1 (centres undefined)	–	–	–	–	–	·	·
Cc1c(C)n(CCN(C)C)c2ccc(C(=O)OCCN(C)C)cc12	–	-7.08	–	–	–	56.5%	–	HEK293 MPD ctr-2=-153.0%;HEK293 MPD ctr 2-2=–;TRPC4/MOR mod=-31.5%;TRPC4/MOR inh 2=75.0%
CN1CCC(=C2c3ccccc3C=Cc3ccccc32)CC1	–	-5.5	–	–	–	75%	·	HEK293 MPD ctr-2=150%;HEK293 MPD ctr 2-2=76%;TRPC4/MOR mod=23%;TRPC4/MOR inh 2=54%
O=C(c1ccc([N+](=O)[O-])cc1)N(Cc1ccc(Br)cc1)N1C(=O)CCCC1=O	–	-9.8	–	45	16	68%	100%	HEK293 MPD ctr-2=458%;HEK293 MPD ctr 2-2=186%;TRPC4/MOR mod=38%;TRPC4/MOR inh 2=34%
